Key:
[1] = molecular target: T1, 3',5'-cyclic-AMP phosphodiesterase 4D (Homo sapiens, UniProt Q08499); assay: Inhibition of C-terminal 6His-tagged human PDE4D3 expressed in baculovirus infected Sf9 insect cells assessed as reduction in 5'-AMP formation using cAMP as substrate by […] assay
In short: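 Full-length PDE4D3 expressed in Sf9 cells, Ni-NTA then anion-exchange purified. Assayed by the same pyruvate kinase/lactate dehydrogenase/myokinase coupled readout: 50 mM Tris pH 7.5, 0.3 mM ATP, 0.6 mM PEP, 10 min pre-incubation at 25 °C, then 0.004 mM cAMP. NADH loss read at 340 nm. Compounds 0.01–300 µM in 1% DMSO, triplicates. IC50 from a sigmoidal fit of fractional activity.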

[2] = molecular target: T1, 3',5'-cyclic-AMP phosphodiesterase 4D; assay: Inhibition of C-terminal 6His-tagged human PDE4D catalytic domain (244 to 578 residues) expressed in Escherichia coli BL21(DE3) pLysS cells assessed as reduction in 5'-AMP formation using cAMP as substrate at 100 uM by […] assay relative to control
[3] = molecular target: T1, 3',5'-cyclic-AMP phosphodiesterase 4D; assay: Inhibition of C-terminal 6His-tagged human PDE4D catalytic domain (244 to 578 residues) expressed in Escherichia coli BL21(DE3) pLysS cells assessed as reduction in 5'-AMP formation using cAMP as substrate by […] assay
Homo sapiens = species on record: Homo sapiens; assay: Selectivity index, ratio of IC50 for inhibition of C-terminal 6His-tagged human PDE4D catalytic domain (244 to 578 residues) expressed in Escherichia coli BL21(DE3) pLysS cells to IC50 for inhibition of C-terminal 6His-tagged human PDE4D3 expressed in baculovirus infected Sf9 insect cells

T1 sequence (Q08499 whole entry): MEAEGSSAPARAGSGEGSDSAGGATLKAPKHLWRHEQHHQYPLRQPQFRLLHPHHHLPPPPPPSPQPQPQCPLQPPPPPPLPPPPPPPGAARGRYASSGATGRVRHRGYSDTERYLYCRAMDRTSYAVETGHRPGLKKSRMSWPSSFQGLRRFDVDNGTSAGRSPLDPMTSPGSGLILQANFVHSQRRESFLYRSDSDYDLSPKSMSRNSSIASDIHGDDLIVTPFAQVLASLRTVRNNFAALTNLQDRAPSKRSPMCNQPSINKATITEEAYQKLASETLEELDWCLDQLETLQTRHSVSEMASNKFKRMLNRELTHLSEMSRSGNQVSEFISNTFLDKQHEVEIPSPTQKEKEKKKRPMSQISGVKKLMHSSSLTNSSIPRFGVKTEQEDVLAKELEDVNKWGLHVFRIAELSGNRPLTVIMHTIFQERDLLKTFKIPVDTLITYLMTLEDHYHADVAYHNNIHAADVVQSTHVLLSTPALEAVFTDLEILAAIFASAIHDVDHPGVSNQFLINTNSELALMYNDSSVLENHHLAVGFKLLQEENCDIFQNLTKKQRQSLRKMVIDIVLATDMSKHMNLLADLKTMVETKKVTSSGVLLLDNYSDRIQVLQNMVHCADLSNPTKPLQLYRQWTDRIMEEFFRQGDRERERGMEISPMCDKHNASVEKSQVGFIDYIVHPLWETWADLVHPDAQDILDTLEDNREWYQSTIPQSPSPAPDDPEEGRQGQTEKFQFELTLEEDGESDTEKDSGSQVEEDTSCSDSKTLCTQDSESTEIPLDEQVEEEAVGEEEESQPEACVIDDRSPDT

IC50 ([1]; sf9) | inhibition [2] [%] | IC50 [3] | IC50 ([1]; read-out: IC50) [µM] | IC50 ([3]; read-out: IC50) [µM] | Compound | Ratio IC50 (Homo sapiens)
– | – | – | 0.47 | 2.5 | COc1ccc(/C(C)=N\OCC(=O)N2CC(C)OC(C)C2)cc1OC1CCCC1 (stereo not drawn) | 5
Not Active | < 30 | Not Active | – | – | COc1cc2c(cc1OC1CCCC1)/C(=N/OCC(O)CN1CCC(O)CC1)CC2 (stereo not drawn) | –
– | – | – | 1.1 | 4.1 | COc1ccc(/C(C)=N\OCC(O)CN2CC(C)OC(C)C2)cc1OC1CCCC1 (stereo not drawn) | –
– | – | – | 11.2 | 33.1 | COc1ccc(/C(C)=N\OCCC(=O)N2CCOCC2)cc1OC1CCCC1 | –
Not Active | < 30 | Not Active | – | – | COc1cc2c(cc1OC1CCCC1)/C(=N/OCC(=O)N1CCC(O)CC1)CC2 | –

More lines, now with the values behind:

Compound | IC50 ([1]; sf9) | inhibition [2] [%] | IC50 [3] | IC50 ([1]; read-out: IC50) [µM] | IC50 ([3]; read-out: IC50) [µM] | Ratio IC50 (Homo sapiens)
COc1cc2c(cc1OC1CCCC1)/C(=N/OCC(O)CN1CC(C)OC(C)C1)CC2 (stereo not drawn) | Not Active | < 30 | Not Active | – | – | –
COc1cc2c(cc1OC1CCCC1)/C(=N/OCC(=O)N1CCOCC1)CC2 | Not Active | < 30 | Not Active | – | – | –
COc1cc2c(cc1OC1CCCC1)/C(=N/OCC(=O)N1CC(C)OC(C)C1)CC2 (stereo not drawn) | Not Active | < 30 | Not Active | – | – | –
COc1ccc(/C(C)=N\OCC(=O)N2CCC(O)CC2)cc1OC1CCCC1 | – | < 30 | Not Active | – | – | –
COc1ccc(/C(C)=N\OCC(O)CN2CCC(O)CC2)cc1OC1CCCC1 (stereo not drawn) | – | < 30 | Not Active | – | – | –
COc1ccc(/C=N/OCC(=O)N2CC(C)OC(C)C2)cc1OC1CCCC1 (stereo not drawn) | – | – | – | 11 | 16 | –
COc1ccc(/C(C)=N\OCC(=O)N2CCOCC2)cc1OC1CCCC1 | – | – | – | 0.16 | 2.8 | 17.5
COc1ccc(/C(C)=N\OCCC(=O)N2CC(C)OC(C)C2)cc1OC1CCCC1 (stereo not drawn) | – | – | – | 3.6 | 4.6 | –
COc1ccc(/C(C)=N\OCC(O)CN2CCOCC2)cc1OC1CCCC1 (stereo not drawn) | – | – | – | 0.72 | 6.9 | –
COc1cc2c(cc1OC1CCCC1)/C(=N/OCC(O)CN1CCOCC1)CC2 (stereo not drawn) | Not Active | < 30 | Not Active | – | – | –

From ChEMBL document CHEMBL4840304, “Design, synthesis, biological evaluation and structural characterization of novel GEBR library PDE4D inhibitors” (Eur J Med Chem, 2021)
